Our source for the MIC values is ChEMBL document CHEMBL1154831, “Synthesis, characterization and biological activity of some new 1,3,4-oxadiazole bearing 2-flouro-4-methoxy phenyl moiety” (2010).

Holding throughout (type): functional
In one test the test system is Pseudomonas aeruginosa. Nature of the test: Antimicrobial activity against Pseudomonas aeruginosa after 16 to 18 hrs by serial dilution method. Summed up:
(§1)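 Serial dilutions of each compound, each inoculated with one standard drop of the prepared test culture. Incubation was 16–18 h at 37 °C. MIC was read as the highest dilution giving clear fluid with no turbidity.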

The next test has as its system Staphylococcus aureus. Nature of the test: Antimicrobial activity against Staphylococcus aureus after 16 to 18 hrs by serial dilution method. Summed up:
as §1

A further test has as its system Escherichia coli. Nature of the test: Antimicrobial activity against Escherichia coli after 16 to 18 hrs by serial dilution method. In outline: as §1
Another test has as its system Bacillus subtilis. Nature of the test: Antimicrobial activity against Bacillus subtilis after 16 to 18 hrs by serial dilution method. Summed up: as §1
For another test, the system named is Candida albicans. Nature of the test: Antimicrobial activity against Candida albicans after 16 to 18 hrs by serial dilution method. Summed up:
as §1

Converted amounts (≈) assume the structure as drawn.

For the compound `NC(=O)N/N=C/c1ccc([N+](=O)[O-])o1` [NITROFURAZONE], the MIC with Pseudomonas aeruginosa was determined as 12.5 µg/mL (≈ 63.1 µM); against Staphylococcus aureus, 12.5 µg/mL (≈ 63.1 µM); in the test on Escherichia coli it was 6 µg/mL (≈ 30.3 µM); in the test with Bacillus subtilis it was 12.5 µg/mL (≈ 63.1 µM).
Regarding `COc1ccc(-c2nnc(-c3ccc(Cl)nc3)o2)c(F)c1`, the MIC was determined as 12.5 µg/mL (≈ 40.9 µM) with Pseudomonas aeruginosa; 12.5 µg/mL (≈ 40.9 µM) against Staphylococcus aureus; 6 µg/mL (≈ 19.6 µM) with Candida albicans; 6 µg/mL (≈ 19.6 µM) against Escherichia coli; 6 µg/mL (≈ 19.6 µM) in the test with Bacillus subtilis.
On to `COc1ccc(-c2nnc(-c3cccc(C)c3C)o2)c(F)c1`, for which the MIC in the test with Pseudomonas aeruginosa amounted to 12.5 µg/mL (≈ 41.9 µM); with Staphylococcus aureus, 6 µg/mL (≈ 20.1 µM); in the test with Candida albicans it was 6 µg/mL (≈ 20.1 µM); in the test with Escherichia coli it was 6 µg/mL (≈ 20.1 µM); in the test with Bacillus subtilis, 6 µg/mL (≈ 20.1 µM).
With `COc1ccc(-c2nnc(-c3ccc(F)c(F)c3F)o2)c(F)c1`, the minimum inhibitory concentration (MIC) was 3 µg/mL (≈ 9.25 µM) with Pseudomonas aeruginosa; 6 µg/mL (≈ 18.5 µM) against Staphylococcus aureus; 6 µg/mL (≈ 18.5 µM) in the test with Candida albicans; 3 µg/mL (≈ 9.25 µM) against Escherichia coli; 6 µg/mL (≈ 18.5 µM) in the test on Bacillus subtilis.
Consider `COc1ccc(-c2nnc(-c3ccc([N+](=O)[O-])c(F)c3)o2)c(F)c1`, for which the minimal inhibitory concentration (MIC) in the test with Pseudomonas aeruginosa, in the test with Staphylococcus aureus, in the test with Candida albicans, against Escherichia coli and against Bacillus subtilis was 6 µg/mL (≈ 18 µM) in each case.
`COc1ccc(-c2nnc(-c3ccccc3C(F)(F)F)o2)c(F)c1`: the minimum inhibitory concentration (MIC) with Pseudomonas aeruginosa, in the test on Staphylococcus aureus, against Candida albicans, against Escherichia coli and with Bacillus subtilis was 6 µg/mL (≈ 17.7 µM) in each case.
With `COc1ccc(-c2nnc(-c3ccc(F)cc3)o2)c(F)c1`, the MIC was found to be 6 µg/mL (≈ 20.8 µM) with Pseudomonas aeruginosa; 6 µg/mL (≈ 20.8 µM) with Staphylococcus aureus; 6 µg/mL (≈ 20.8 µM) in the test with Candida albicans; 12.5 µg/mL (≈ 43.4 µM) against Escherichia coli; 6 µg/mL (≈ 20.8 µM) against Bacillus subtilis.
With `COc1ccc(-c2nnc(-c3cnc4ccccc4c3)o2)c(F)c1`, the minimal inhibitory concentration (MIC) against Pseudomonas aeruginosa, against Staphylococcus aureus, in the test with Candida albicans, with Escherichia coli and against Bacillus subtilis was 6 µg/mL (≈ 18.7 µM) throughout.
Compound `OC(Cn1cncn1)(Cn1cncn1)c1ccc(F)cc1F` [FLUCONAZOLE] displayed an MIC in the test with Candida albicans of 6 µg/mL (≈ 19.6 µM).
With `COc1ccc(-c2nnc(-c3c([N+](=O)[O-])ccc(F)c3F)o2)c(F)c1`, the minimum inhibitory concentration (MIC) in the test on Pseudomonas aeruginosa was determined as 6 µg/mL (≈ 17.1 µM); in the test on Staphylococcus aureus it was 6 µg/mL (≈ 17.1 µM); against Candida albicans, 6 µg/mL (≈ 17.1 µM); in the test with Escherichia coli, 12.5 µg/mL (≈ 35.6 µM); in the test with Bacillus subtilis it was 6 µg/mL (≈ 17.1 µM).
Turning to `COc1ccc(-c2nnc(-c3cccc(C#N)c3)o2)c(F)c1`, the minimum inhibitory concentration (MIC) against Pseudomonas aeruginosa, in the test on Staphylococcus aureus, with Candida albicans, against Escherichia coli and with Bacillus subtilis was 6 µg/mL (≈ 20.3 µM) each time.
For `COc1ccc(-c2nnc(-c3cc(Cl)ccc3Br)o2)c(F)c1`, the MIC against Pseudomonas aeruginosa is 6 µg/mL (≈ 15.6 µM); with Staphylococcus aureus it was 6 µg/mL (≈ 15.6 µM); in the test with Candida albicans it was 3 µg/mL (≈ 7.82 µM); in the test on Escherichia coli, 6 µg/mL (≈ 15.6 µM); in the test with Bacillus subtilis, 6 µg/mL (≈ 15.6 µM).
As for `COc1ccc(-c2nnc(-c3cc(C)on3)o2)c(F)c1`, the MIC is 6 µg/mL (≈ 21.8 µM) against Pseudomonas aeruginosa; 12.5 µg/mL (≈ 45.4 µM) in the test on Staphylococcus aureus; 3 µg/mL (≈ 10.9 µM) in the test on Candida albicans; 6 µg/mL (≈ 21.8 µM) against Escherichia coli; 12.5 µg/mL (≈ 45.4 µM) against Bacillus subtilis.
As for `COc1ccc(-c2nnc(-c3cccc(Br)c3C)o2)c(F)c1`, the minimal inhibitory concentration (MIC) in the test on Pseudomonas aeruginosa came out at 3 µg/mL (≈ 8.26 µM); in the test with Staphylococcus aureus, 6 µg/mL (≈ 16.5 µM); in the test with Candida albicans it was 6 µg/mL (≈ 16.5 µM); in the test with Escherichia coli, 3 µg/mL (≈ 8.26 µM); with Bacillus subtilis, 6 µg/mL (≈ 16.5 µM).
Regarding `COc1ccc(-c2nnc(-c3cc(F)cc(F)c3)o2)c(F)c1`, the minimum inhibitory concentration (MIC) against Pseudomonas aeruginosa, in the test on Staphylococcus aureus, in the test on Candida albicans, in the test with Escherichia coli and with Bacillus subtilis was 6 µg/mL (≈ 19.6 µM) each time.
